Read-outs that look alike come from different tables or passages of the source.
Assays:
[1] = tested on: fibroblast cells (NIH/3T3); assay: Cytotoxicity assay; assay type: cell-based, murine; settings: for IC50: Mus musculus, NIH3T3, 48 h; for NIH/3T3 SI (selectivity index): SI = IC50 mammalian cell/IC50 amastigotes (µg/mL)
Procedure, shortened: (§1)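 Cells exposed 48 h at 37 °C, 5% CO2, to four concentrations (0.25-250 µg/mL) in triplicate. Amphotericin B reference (0.025-25 µg/mL); DMSO vehicle control. SRB read-out: fixation in cold 20% TCA, 30 min at 4 °C; 0.1% SRB in 1% acetic acid, 30 min; dye solubilised in 10 mM Trizma; OD 540 nm. IC50 by non-linear regression. SI = mammalian-cell IC50 / amastigote IC50.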

[2] = tested on: intracellular amastigotes of Leishmania (Leishmania) amazonensis; assay type: cell-based, Leishmania (L.) amazonensis (IFLA/BR/1967/PH8); settings: for reduction of infection index: 72 h; for IC50: Peritoneal macrophage
Procedure, shortened: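 Resident peritoneal macrophages from 6-week-old female BALB/c mice, 1 x 10^5/well in RPMI-1640 with 10% FCS and gentamicin, 1 h at 37 °C, 5% CO2. Infected with promastigotes (1 x 10^6/well), 4 h at 35 °C. Extract 50-12.5 µg/mL (24, 48, 72 h) or isolated compounds (72 h) at 35 °C. Giemsa staining; 200 cells counted per replicate. Infection index = % infected macrophages × mean amastigotes per macrophage. IC50 by non-linear dose-response regression.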

[3] = tested on: NO production by L. amazonensis infected cells; assay: Nitric oxide; assay type: cell-based, BALB/c mice; settings: for production of nitric oxide (NO): treated infected cells, concentration not given; for NO production: vs untreated infected cells
Procedure, shortened: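 Supernatants were taken from infected BALB/c peritoneal macrophages treated as in the amastigote assay. Nitrite was quantified against a sodium nitrite standard curve (1-10 µM in RPMI). Results are mean ± SD, compared with untreated infected cells by Student's t test.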

[4] = tested on: Murine macrophages (J774.A1); assay: Cytotoxicity assay; assay type: cell-based; settings: for IC50: Mus musculus, J774.A1, 48 h; for J774.A1 SI (selectivity index): SI = IC50 mammalian cell/IC50 amastigotes (µg/mL)
Procedure, shortened: as §1

[5] = tested on: axenic amastigotes of Leishmania donovani; settings: ref Weniger et al. 2006, Kunert et al. 2008; cited from earlier work
[6] = tested on: promastigotes of Leishmania donovani; settings: ref Camacho et al. 2000; cited from earlier work
[7] = read-out: Intracellular amastigotes IC50
[8] = read-out: Intracellular amastigotes IC50 (µM)

| IC50 [2, 7] | IC50 [2, 8] | SMILES | IC50 ([1]; read-out: NIH/3T3 IC50) | IC50 ([1]; read-out: NIH/3T3 IC50 (µM)) | NIH/3T3 SI (selectivity index) [1] | reduction of infection index ([2]; 12.5 µg/mL) | NO release ([3]; highest concentration tested, 72 h) | production of nitric oxide (NO) [3] | IC50 ([4]; read-out: J774.A1 IC50) | IC50 ([4]; read-out: J774.A1 IC50 (µM)) | J774.A1 SI (selectivity index) [4] | activity on axenic amastigotes [5] | reduction of infection index ([2]; all concentrations tested, compared to the control) | reduction of infection index ([2]; highest concentration (3 µg/mL)) | activity on promastigotes [6] | NO production ([3]; 0.75 µg/mL, 72 h, p < 0.01) | NO production ([3]; 1.5 µg/mL, 72 h, p < 0.05) |
| --- | --- | --- | --- | --- | --- | --- | --- | --- | --- | --- | --- | --- | --- | --- | --- | --- | --- |
| 2.8 µg/mL | 5.3 µM | O=c1cc(-c2ccc(O)c(-c3c(O)cc4oc(-c5ccc(O)cc5)cc(=O)c4c3O)c2)oc2cc(O)cc(O)c12 [Robustaflavone, robustaflavone] | 25.5 µg/mL | 47.4 µM | 9.1 | 90.8% | increased | higher | 3.1 µg/mL | 5.7 µM | 1.1 | – | – | – | – | – | – |
| 0.03 µg/mL | 0.035 µM | C[C@@H]1[C@H](O)[C@@H](C)/C=C/C=C/C=C/C=C/C=C/C=C/C=C/[C@H](O[C@@H]2O[C@H](C)[C@@H](O)[C@H](N)[C@@H]2O)C[C@@H]2O[C@](O)(C[C@@H](O)C[C@@H](O)[C@H](O)CC[C@@H](O)C[C@@H](O)CC(=O)O[C@H]1C)C[C@H](O)[C@H]2C(=O)O [Amphotericin B, reference compound] | 2.2 µg/mL | 2.2 µM | 73 | – | – | – | 4.3 µg/mL | 4.7 µM | 143.3 | – | – | – | – | – | – |
| 0.1 µg/mL | 0.2 µM | O=c1cc(-c2ccc(O)c(-c3c(O)cc(O)c4c(=O)cc(-c5ccc(O)cc5)oc34)c2)oc2cc(O)cc(O)c12 [Amentoflavone, amentoflavone] | 2.2 µg/mL | 4 µM | 22 | – | – | lower | 3 µg/mL | 5.5 µM | 30 | not active | greater than 90.6% | ~100% | poor activity | significantly lower | significantly lower |

Source: paper PMC4325620 (Memórias do Instituto Oswaldo Cruz, 2014)
